Values after ≈ are worked out from the molar mass of the structure shown. Peptide text beside a SMILES is read from it.
Legend:
Staphylococcus aureus [1] = test: Antibacterial activity against Staphylococcus aureus ATCC 700699 infected in C57BL6 mouse cornea assessed as decrease in number of viable bacteria at 0.5% administered topically at 2 hrs interval for 4 times starting on day 1 post infection measured post last dose relative to control; format: functional, Mu50
Bacillus cereus = test: Antibacterial activity against Bacillus cereus ATCC 11778 after 24 hrs by two fold dilution assay; format: functional; details: ATCC 11778, 24 h
How it was run: (§1)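 Broth macro-dilution per CLSI in cation-adjusted Mueller-Hinton broth; compounds dissolved in DMF, diluted in PBS to 1000 µg/mL stock, then serial 2-fold dilutions in CA-MHB in tubes. Inoculum from 18-20 h TSA colonies (direct colony suspension), adjusted to about 5× 10^5 CFU/mL. MIC read after 24 h at 35 °C as lowest concentration with no visible growth; biological replicates.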

Staphylococcus aureus [2] = test: Antibacterial activity against methicillin-resistant Staphylococcus aureus DM 9808R after 24 hrs by two fold dilution assay; format: functional
How it was run: (§2)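 CLSI broth macrodilution in cation-adjusted Mueller-Hinton broth. Compounds were dissolved in DMF and diluted in PBS to a 1000 µg/mL stock, then serially 2-fold diluted in CA-MHB. The inoculum came from colonies on 18-20 h TSA plates (direct colony suspension), adjusted to ~5×10^5 CFU/mL. Incubation was 24 h at 35 °C. MIC is the lowest concentration with no visible growth versus control. Biological replicates.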

Staphylococcus aureus [3] = test: Antibacterial activity against Staphylococcus aureus DM 4001R after 24 hrs by two fold dilution assay; format: functional; how it was run: as §2
Staphylococcus aureus [4] = test: Antibacterial activity against methicillin-resistant Staphylococcus aureus DM 21455 after 24 hrs by two fold dilution assay; format: functional; details: DM 21455, 24 h; how it was run: as §2
Staphylococcus aureus [5] = test: Antibacterial activity against methicillin-sensitive Staphylococcus aureus DM4299 after 24 hrs by two fold dilution assay; format: functional; details: DM4299, 24 h; how it was run: as §2
Enterococcus faecium [6] = test: Antibacterial activity against vancomycin A-resistant Enterococcus faecium VRE 1008 after 24 hrs by two fold dilution assay; format: functional; details: VRE 1008, 24 h; how it was run: as §2
Staphylococcus aureus [7] = test: Antibacterial activity against methicillin-sensitive Staphylococcus aureus DM4400R after 24 hrs by two fold dilution assay; format: functional; how it was run: as §2
Enterococcus faecium [8] = test: Antibacterial activity against vancomycin A-resistant Enterococcus faecium VRE 1007 after 24 hrs by two fold dilution assay; format: functional; details: VRE 1007, 24 h; how it was run: as §2
Enterococcus faecalis = test: Antibacterial activity against Enterococcus faecalis ATCC 29212 after 24 hrs by two fold dilution assay; format: functional; details: ATCC 29212, 24 h; how it was run: as §1
Staphylococcus aureus [9] = test: Antibacterial activity against methicillin-resistant Staphylococcus aureus DB6506 after 24 hrs by two fold dilution assay; format: functional; details: DB6506, 24 h; how it was run: as §2
Staphylococcus aureus [10] = test: Antibacterial activity against methicillin-resistant Staphylococcus aureus DB68004 after 24 hrs by two fold dilution assay; format: functional; details: DB68004, 24 h; how it was run: as §2
Staphylococcus aureus [11] = test: Antibacterial activity against methicillin-sensitive Staphylococcus aureus ATCC 29213 after 24 hrs by two fold dilution assay; format: functional; details: ATCC 29213, 24 h; how it was run: as §2
Enterococcus faecium [12] = test: Antibacterial activity against vancomycin A-resistant Enterococcus faecium VRE 1006 after 24 hrs by two fold dilution assay; format: functional; details: VRE 1006, 24 h; how it was run: as §2
Staphylococcus aureus [13] = test: Antibacterial activity against methicillin-resistant Staphylococcus aureus ATCC 700699 after 24 hrs by two fold dilution assay; format: functional; details: Mu50, 24 h; how it was run: as §2
Staphylococcus aureus [14] = test: Antibacterial activity against methicillin-sensitive Staphylococcus aureus ATCC 29737 after 24 hrs by two fold dilution assay; format: functional; details: ATCC 29737, 24 h; how it was run: as §2
Staphylococcus aureus [15] = test: Antibacterial activity against methicillin-resistant Staphylococcus aureus ATCC 43300 after 24 hrs by two fold dilution assay; format: functional; details: ATCC 43300, 24 h; how it was run: as §2
Staphylococcus aureus [16] = test: Antibacterial activity against methicillin-sensitive Staphylococcus aureus ATCC 6538 after 24 hrs by two fold dilution assay; format: functional; details: ATCC 6538, 24 h; how it was run: as §2
Enterococcus hirae = test: Antibacterial activity against Enterococcus hirae ATCC 9790 after 24 hrs by two fold dilution assay; format: functional; details: ATCC 9790, 24 h; how it was run: as §1
Staphylococcus aureus [17] = test: Antibacterial activity against methicillin-resistant Staphylococcus aureus ATCC BAA-38 after 24 hrs by two fold dilution assay; format: functional; details: ATCC BAA-38, 24 h; how it was run: as §2
Staphylococcus aureus [18] = test: Antibacterial activity against methicillin-resistant Staphylococcus aureus DB57964 after 24 hrs by two fold dilution assay; format: functional; details: DB57964, 24 h; how it was run: as §2
Staphylococcus aureus [19] = test: Antibacterial activity against methicillin-sensitive Staphylococcus aureus DM4583R after 24 hrs by two fold dilution assay; format: functional; how it was run: as §2
Staphylococcus aureus [20] = test: Antibacterial activity against Staphylococcus aureus ATCC 29213 infected in C57BL6 mouse cornea assessed as decrease in number of viable bacteria at 0.5% administered topically at 2 hrs interval for 4 times starting on day 1 post infection measured post last dose relative to control; format: functional
Staphylococcus aureus [21] = test: Ratio of MIC for Staphylococcus aureus ATCC 29213 after and before 15 serial passages; format: functional

CC[C@H](C)[C@H](NC(=O)CN)C(=O)NCC(=O)N[C@@H](CCCCN)C(=O)N[C@@H](Cc1ccccc1)C(=O)N[C@@H](CC(C)C)C(=O)N[C@@H](CCCCN)C(=O)N[C@@H](CCCCN)C(=O)N[C@@H](C)C(=O)N[C@@H](CCCCN)C(=O)N[C@@H](CCCCN)C(=O)N[C@@H](Cc1ccccc1)C(=O)NCC(=O)N[C@@H](CCCCN)C(=O)N[C@@H](C)C(=O)N[C@@H](Cc1ccccc1)C(=O)N[C@H](C(=O)N[C@@H](CCCCN)C(=O)N[C@H](C(=O)N[C@@H](CC(C)C)C(=O)N[C@@H](CCCCN)C(=O)N[C@@H](CCCCN)C(=O)O)[C@@H](C)CC)C(C)C (H-GIGKFLKKAKKFGKAFVKILKK-OH)
Activity (Staphylococcus aureus [1]): 93.3%
MIC (Bacillus cereus): 12.5 µg/mL (≈ 5.04 µM)
MIC (Staphylococcus aureus [2]): 25 µg/mL (≈ 10.1 µM)
MIC (Staphylococcus aureus [3]): 12.5 µg/mL (≈ 5.04 µM)
MIC (Staphylococcus aureus [4]): 12.5 µg/mL (≈ 5.04 µM)

CN[C@H](CC(C)C)C(=O)N[C@H]1C(=O)N[C@@H](CC(N)=O)C(=O)N[C@H]2C(=O)N[C@H]3C(=O)N[C@H](C(=O)N[C@H](C(=O)O)c4cc(O)cc(O)c4-c4cc3ccc4O)[C@H](O)c3ccc(c(Cl)c3)Oc3cc2cc(c3O[C@@H]2O[C@H](CO)[C@@H](O)[C@H](O)[C@H]2O[C@H]2C[C@](C)(N)[C@H](O)[C@H](C)O2)Oc2ccc(cc2Cl)[C@H]1O [VANCOMYCIN]
MIC (Staphylococcus aureus [5]): 1.56 µg/mL (≈ 1.08 µM)
MIC (Enterococcus faecium [6]): > 50 µg/mL
MIC (Staphylococcus aureus [7]): 0.78 µg/mL (≈ 0.538 µM)
MIC (Enterococcus faecium [8]): > 50 µg/mL
MIC (Enterococcus faecalis): 1.56 µg/mL (≈ 1.08 µM)
MIC (Staphylococcus aureus [9]): 0.78 µg/mL (≈ 0.538 µM)
MIC (Staphylococcus aureus [10]): 1.56 µg/mL (≈ 1.08 µM)
MIC (Staphylococcus aureus [11]): 1.56 µg/mL (≈ 1.08 µM)
MIC (Enterococcus faecium [12]): > 50 µg/mL
MIC (Staphylococcus aureus [13]): 1.56 µg/mL (≈ 1.08 µM)
MIC (Staphylococcus aureus [14]): 0.78 µg/mL (≈ 0.538 µM)
MIC (Staphylococcus aureus [15]): 0.78 µg/mL (≈ 0.538 µM)
MIC (Bacillus cereus): 1.56 µg/mL (≈ 1.08 µM)
MIC (Staphylococcus aureus [16]): 0.78 µg/mL (≈ 0.538 µM)
MIC (Enterococcus hirae): 0.78 µg/mL (≈ 0.538 µM)
MIC (Staphylococcus aureus [17]): 1.56 µg/mL (≈ 1.08 µM)
MIC (Staphylococcus aureus [2]): 3.13 µg/mL (≈ 2.16 µM)
MIC (Staphylococcus aureus [18]): 0.78 µg/mL (≈ 0.538 µM)
MIC (Staphylococcus aureus [19]): 1.56 µg/mL (≈ 1.08 µM)
MIC (Staphylococcus aureus [3]): 1.56 µg/mL (≈ 1.08 µM)
MIC (Staphylococcus aureus [4]): 1.56 µg/mL (≈ 1.08 µM)

CCCOc1cc(OCC(=O)N[C@@H](CCCNC(=N)N)C(=O)OC)c2c(=O)c3c(OCC(=O)N[C@@H](CCCNC(=N)N)C(=O)OC)cc(OCCC)cc3oc2c1
MIC (Bacillus cereus): 25 µg/mL (≈ 31.2 µM)
MIC (Staphylococcus aureus [2]): 12.5 µg/mL (≈ 15.6 µM)
MIC (Staphylococcus aureus [3]): 12.5 µg/mL (≈ 15.6 µM)
MIC (Staphylococcus aureus [4]): 12.5 µg/mL (≈ 15.6 µM)

C[C@H]1COc2c(N3CCN(C)CC3)c(F)cc3c(=O)c(C(=O)O)cn1c23.C[C@H]1COc2c(N3CCN(C)CC3)c(F)cc3c(=O)c(C(=O)O)cn1c23.O [LEVOFLOXACIN]
Activity (Staphylococcus aureus [20]): 99.2%

CCn1cc(C(=O)O)c(=O)c2cc(F)c(N3CCNCC3)cc21 [NORFLOXACIN]
Ratio (Staphylococcus aureus [21]): 128

CC(C)=CCOc1cc(OCC(=O)N[C@@H](CCCNC(=N)N)C(N)=O)c2c(=O)c3c(OCC(=O)N[C@@H](CCCNC(=N)N)C(N)=O)cc(OCC=C(C)C)cc3oc2c1
MIC (Bacillus cereus): 12.5 µg/mL (≈ 15.2 µM)
MIC (Staphylococcus aureus [2]): 6.25 µg/mL (≈ 7.59 µM)
MIC (Staphylococcus aureus [3]): 12.5 µg/mL (≈ 15.2 µM)
MIC (Staphylococcus aureus [4]): 6.25 µg/mL (≈ 7.59 µM)

COC(=O)[C@H](CCCNC(=N)N)NC(=O)COc1cc(OC/C=C(\C)CCC=C(C)C)cc2oc3cc(OC/C=C(\C)CCC=C(C)C)cc(OCC(=O)N[C@@H](CCCNC(=N)N)C(=O)OC)c3c(=O)c12
MIC (Bacillus cereus): > 50 µg/mL
MIC (Staphylococcus aureus [2]): 50 µg/mL (≈ 50.5 µM)
MIC (Staphylococcus aureus [3]): 25 µg/mL (≈ 25.3 µM)
MIC (Staphylococcus aureus [4]): > 50 µg/mL

COc1c(N2CCNC(C)C2)c(F)cc2c(=O)c(C(=O)O)cn(C3CC3)c12 (stereo unspecified) [GATIFLOXACIN]
Ratio (Staphylococcus aureus [21]): 64
